Bioassay records from PubChem.
Compounds with a hit are over-represented: about 3.8% of the library has one in this group of screens.
hERG rescue = compounds protecting human hERG from proarrhythmic drug block; CHO-hERG, FluxOR thallium flux, dofetilide IC70 present; Q12809; AID 1511; activation (rescue from dofetilide block), less the hit threshold, % at 10 µM; hit rate 0.51% among 310,000;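 active = activation above the mean of controls blocked by dofetilide plus 5 SD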;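 note: thallium influx through hERG after potassium depolarization seen as dye fluorescence rise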
Kir21 inh = inhibitors of mouse Kir2.1 inward-rectifier potassium channel; P35561; HEK293-Kir2.1, FluxOR thallium flux fluorescence; stronger effect = lower value; B-score at 10 µM; hit rate 0.85% among 310,000;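 active = fluorescence ratio B-score at or below minus 3 SD of library scores, with starting-brightness B-score within 2 SD, cut at about -4.2 in these data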;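 note: channel flux triggered by added potassium and thallium sulfate stimulus; B-score of peak minus minimum fluorescence over baseline after thallium stimulus; more negative B-score means stronger Kir2.1 block with less thallium influx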
KCNQ1 pot = potentiates or activates the human KCNQ1 potassium channel; P51787; CHO-K1 KCNQ1, thallium flux FluxOR fluorescence; stronger effect = higher value; B-score at 10 µM; hit rate 0.35% among 310,000; AID 2648;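 active = fluorescence ratio B-score, a plate-corrected score, at least three library SD, with initial intensity B-score within 5 SD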
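System: CHO-K1 cells stably expressing KCNQ1 / Medium: assay buffer for compound exposure, DMSO matched across wells / Reagent: thallium- and potassium-containing depolarizing buffer / Compound: one concentration, matched DMSO / Incubation: 20 min compound pretreatment at room temperature / Measured by: kinetic FluxOR fluorescence, 10 s baseline plus 110 s post-stimulus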
KCNQ1 inh = human KCNQ1 channel inhibition | CHO-K1 KCNQ1, FluxOR thallium flux fluorescence; stronger effect = higher value | B-score at 10 µM | hit rate 1.3% among 310,000;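 active = compounds whose thallium flux B-score, printed positive for inhibition, exceeds three library SD while starting fluorescence stays within three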;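 note: channel opened by potassium depolarization with thallium stimulus after 20 min compound exposure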
KCNK3 inh = human KCNK3 channel inhibition, primary screen; B-score at 10 µM; AID 602410; hit rate 0.84% among 340,000; CHO-KCNK3 thallium flux, FluxOR fluorescence; stronger effect = lower value;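 active = B-score under library mean minus 4 SD, starting fluorescence ratio at most library mean plus 5 SD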;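 note: more negative B-score means stronger inhibition of thallium flux through KCNK3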
KCNK9 block = blocks the human KCNK9 two-pore domain potassium channel; hit rate 1.2% among 310,000; Q9NPC2; B-score at 10 µM; HEK293 KCNK9, FluxOR thallium flux fluorescence; stronger effect = lower value;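 active = ratio B-score over 3 SD below the library mean, with starting fluorescence within 5 SD of its mean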;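 note: negative B-score means less thallium flux so channel inhibition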
KCNK9 inh conf = human KCNK9 inhibitor confirmation. shares compounds with KCNK9 block. HEK293 KCNK9 cells, FluxOR thallium flux fluorescence. inhibition, % at 10 µM. hit rate 43% among 4,900. AID 492992;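 active = thallium signal inhibited by more than 5 SD of the compound-free buffer control wells, on both duplicate plates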
Kir21 sel = tests whether KCNK9 modulators also affect mouse Kir2.1; shares compounds with KCNK9 block; Kir2.1 cells, FluxOR thallium flux fluorescence; inhibition, % at 10 µM; hit rate 4% among 4,900;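 active = thallium signal drop more than 5 SD beyond the mean of the no-compound control wells, seen in both duplicate plates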;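 note: signal is fluorescence rise after thallium addition divided by baseline fluorescence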
KCNK9 uninduced = second counter-screen for KCNK9 modulators: effect in non-induced cells; inhibition, % at 10 µM; shares compounds with KCNK9 block; hit rate 40% among 4,900; non-induced KCNK9-HEK293, FluxOR thallium flux;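 active = thallium signal drop beyond 5 SD of the untreated control mean, on both duplicate plates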
Each line names hits and unclear results; the compound was inactive in the other large screens (follow-up assays come after a bar, where shown).

CC(=O)c1ccc(NC(=S)Nc2cccc3ccccc23)cc1	none
CCCN(CCC)c1nc(N(CCC)CCC)[nH]c(=O)n1	none
C=CCc1ccc(O)c(-c2ccc(O)c(CC=C)c2)c1	KCNK9 block -18.4 | KCNK9 inh conf 76.5% | Kir21 sel inactive | KCNK9 uninduced 42.5%
CCC(OC(=O)c1cc2sccc2n1C)C(=O)NCc1ccco1 (centres undefined)	none
CC(=O)N1N=C(c2ccc(C)c([N+](=O)[O-])c2)OC1(C)C	none
CCCCC(=NCCc1c(C)[nH]c2ccccc12)C1=C(O)CC(c2ccccc2)CC1=O (centres undefined)	none | KCNK9 inh conf inactive | Kir21 sel inactive | KCNK9 uninduced inactive
CC(C)Oc1ccc(CCC(=O)N/N=C/c2ccc3c(c2)OCO3)cc1	none
Fc1ccc(-c2nc3c(Cl)cc(C(F)(F)F)cn3c2Cl)cc1	none
O=C(O)COc1ccccc1C=NNC(=O)c1ccccc1NS(=O)(=O)c1cccs1	none (no result: hERG rescue, Kir21 inh, KCNQ1 pot, KCNQ1 inh, KCNK9 block)
COc1cccc(Oc2ccc(C(F)(F)F)cc2NC(=O)c2cccc(F)c2)c1	none
Cc1nn(Cc2ccccc2)c(C)c1C(=O)OCC(=O)c1cc(C)n(CC(F)(F)F)c1C	none | KCNK9 inh conf inactive | Kir21 sel inactive | KCNK9 uninduced inactive
COc1ccc(-c2ccc(SCC(=O)c3ccccc3)nn2)cc1OC	KCNK9 block -11 | KCNK9 inh conf 60% | Kir21 sel inactive | KCNK9 uninduced inactive
CC(C)OC(=O)c1cccc(C(=O)Nc2cccc(NC(=O)c3cccc(C(=O)OC(C)C)n3)n2)n1	KCNK9 block -13.2 | KCNK9 inh conf 64.5% | Kir21 sel inactive | KCNK9 uninduced inactive
CC(=O)C1C(c2ccc([N+](=O)[O-])cc2)c2c(noc2C)CC1(C)O (centres undefined)	none
Cc1cccc(Nc2nc(N)nc(-c3oc4ccccc4c3C)n2)c1	KCNK9 block -8.87 | KCNK9 inh conf 35.0% | Kir21 sel inactive | KCNK9 uninduced inactive
Cc1cc(C)nc(CCNC(=O)c2cc(COc3ccccc3)on2)n1	none
Cc1c(NS(=O)(=O)c2cccc(C(=O)Nc3cccc(F)c3)c2)c(=O)n(-c2ccccc2)n1C	none (no result: hERG rescue, Kir21 inh, KCNQ1 pot, KCNQ1 inh, KCNK9 block)
CCOC(=O)COc1ccccc1C1Nc2ccccc2C(=O)N1c1cccc(Cl)c1 (centres undefined)	KCNK3 inh -10.5, KCNK9 block -14 | KCNK9 inh conf 62.5% | Kir21 sel inactive | KCNK9 uninduced 34.5%
Cc1sc(NC(=O)c2ccco2)c(C(c2cccnc2)N2CCC(C)CC2)c1C (centres undefined)	KCNQ1 inh 9, KCNK9 block -14 | KCNK9 inh conf 66% | Kir21 sel inactive | KCNK9 uninduced 42%
CC(=O)N1c2ccccc2-c2nc3ccccc3n2C1C (centres undefined)	none
O=C(c1cccc(S(=O)(=O)N2CCOCC2)c1)N(CCO)Cc1ccccc1	none
CC1Nc2ncnc(N3CCc4ccccc4C3)c2N(Cc2ccc(Cl)cc2)C1=O (centres undefined)	KCNK9 block -10.7 | KCNK9 inh conf 34.5% | Kir21 sel inactive | KCNK9 uninduced 29.5%
CC(C(=O)Nc1ccc(OCc2ccccc2)cc1)N1CCCC1 (centres undefined)	none
Cc1cc(C)n(-c2nnc(C)n2/N=C/c2cc(Br)ccc2OCc2ccccc2)n1	KCNK9 block -8.6 | KCNK9 inh conf 41% | Kir21 sel inactive | KCNK9 uninduced inactive
Cc1ccc(S(=O)(=O)/N=C2/NC(=O)/C(=C/c3cc([N+](=O)[O-])ccc3O)S2)cc1	none
CC(NC(=O)c1ccc(CS(=O)(=O)c2cccc(C(F)(F)F)c2)o1)c1ccc2c(c1)OCCO2 (centres undefined)	none | KCNK9 inh conf inactive | Kir21 sel inactive | KCNK9 uninduced inactive
O=C(NCCCc1ccccc1)c1cc(COc2ccc(F)cc2Cl)on1	KCNQ1 inh 6 | KCNK9 inh conf inactive | Kir21 sel inactive | KCNK9 uninduced inactive
Cc1ccc(C(=O)NCc2ccc(N3CCN(C(=O)OC(C)(C)C)CC3)cc2)cc1	none | KCNK9 inh conf inactive | Kir21 sel inactive | KCNK9 uninduced inactive
CC(C)CCN(CCC(C)C)CC(O)Cn1c2ccccc2c(=O)c2ccccc21 (centres undefined)	KCNK9 block -8.11 | KCNK9 inh conf 42.5% | Kir21 sel inactive | KCNK9 uninduced 27.5%
Cc1cc(/C=N/NC(=O)c2c(Br)cnn2C)c(C)n1-c1cccc(Br)c1	KCNK9 block -11.6 | KCNK9 inh conf 54.5% | Kir21 sel inactive | KCNK9 uninduced 29.0%
CN(C)S(=O)(=O)c1ccc(C(=O)Nc2nnc(-c3ccc4c(c3)CCCC4)o2)cc1	none | KCNK9 inh conf inactive | Kir21 sel inactive | KCNK9 uninduced inactive
CC(C)(C)c1cc(-c2ccco2)c(C#N)c(SCC#N)n1	KCNK9 block -9.6 | KCNK9 inh conf inactive | Kir21 sel inactive | KCNK9 uninduced 31%
CN(C)CCNC(=S)NC1CCCCC1	none
CCOC(=O)C1(CCOc2ccccc2)CCN(Cc2ccc(O)c(OC)c2)CC1	none
O=C(NCc1ccco1)c1ccccc1NS(=O)(=O)c1ccc(Cl)s1	none
O=c1nc(-c2ccccc2)nc(-c2ccccc2)[nH]1	none
O=C(CNC(=O)c1ccc(F)cc1)NCc1ccc(Cl)cc1	none
O=C(COc1ccc2c3c(c(=O)oc2c1)CCC3)N[C@@H](CSCc1ccccc1)C(=O)O	none
NC(=O)NC(CC(=O)NNC(=O)c1cccs1)c1ccc(Cl)cc1 (centres undefined)	none (no result: hERG rescue, Kir21 inh, KCNQ1 pot, KCNQ1 inh, KCNK9 block)
COc1cccc(CNc2ccc3[nH]c(=O)[nH]c3c2)c1OCc1ccc(F)cc1	none
O=C(O)c1ccc(NNC(=S)Nc2cc(C(F)(F)F)ccc2Cl)cc1	none
COCCNC(=O)c1cn(C)c2ccccc2c1=O	none
CSCc1ccc(C(=O)N2CCCC(Nc3ccc4c(c3)OCCO4)C2)o1 (centres undefined)	none | KCNK9 inh conf inactive | Kir21 sel inactive | KCNK9 uninduced inactive
O=C(/C=C/c1cccs1)c1cc(Br)ccc1OC(=O)N1CCOCC1	KCNK9 block -9.8 | KCNK9 inh conf 30% | Kir21 sel inactive | KCNK9 uninduced 23%
Cc1ccc(C2N(C)c3ccccc3-c3nc4ccccc4n32)o1 (centres undefined)	KCNK9 block -11 | KCNK9 inh conf 32% | Kir21 sel inactive | KCNK9 uninduced 30%
O=C(NCC1CC1)c1onc(CSc2ccc(F)cc2)c1C(=O)NCC1CC1	none
Cc1ccc(OCCCOc2cccc3cccnc23)cc1C	none | KCNK9 inh conf inactive | Kir21 sel inactive | KCNK9 uninduced inactive
Cc1ccccc1OCCNc1cc(N2CCN(CCO)CC2)ccc1[N+](=O)[O-]	none
